# Residue numbers refer to the chain shown, from its start. Names may count otherwise. “Also recorded” adds a separate entry of the source. Where no end group is shown, it is not given here.
# T1: myosin-X MyTH4–FERM cassette K1647D/K1650D (human, UniProt Q9HD67 1486-2058, Δ20 deletion (residues 1872–1891) | K1647D | K1650D)
# T1 sequence (looked up): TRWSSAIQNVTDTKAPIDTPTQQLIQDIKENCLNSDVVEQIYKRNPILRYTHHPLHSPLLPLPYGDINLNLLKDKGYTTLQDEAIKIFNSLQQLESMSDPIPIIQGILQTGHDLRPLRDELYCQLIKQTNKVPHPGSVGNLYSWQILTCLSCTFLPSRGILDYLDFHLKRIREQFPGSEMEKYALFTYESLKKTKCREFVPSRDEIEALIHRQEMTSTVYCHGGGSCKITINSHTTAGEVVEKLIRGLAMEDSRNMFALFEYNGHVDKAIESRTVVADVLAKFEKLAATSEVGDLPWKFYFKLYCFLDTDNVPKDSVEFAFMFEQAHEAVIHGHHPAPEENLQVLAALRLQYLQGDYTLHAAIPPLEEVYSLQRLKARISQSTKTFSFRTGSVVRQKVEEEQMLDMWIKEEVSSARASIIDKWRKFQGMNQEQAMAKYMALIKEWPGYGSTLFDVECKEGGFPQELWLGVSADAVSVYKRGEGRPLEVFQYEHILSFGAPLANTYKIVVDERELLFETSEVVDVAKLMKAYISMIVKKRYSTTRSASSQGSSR
# T2: myosin-X MyTH4–FERM cassette F2002K (human, UniProt Q9HD67 1486-2058, Δ20 deletion (residues 1872–1891) | F2002K)
# T2 sequence (looked up): T1 sequence (looked up) with D162K, D165K, F497K
# B1: myc–MyTH4–FERM(ΔC): residues 1486–1954, lacks subdomain C of the FERM domain (protein)
# chain: TRWSSAIQNVTDTKAPIDTPTQQLIQDIKENCLNSDVVEQIYKRNPILRYTHHPLHSPLLPLPYGDINLNLLKDKGYTTLQDEAIKIFNSLQQLESMSDPIPIIQGILQTGHDLRPLRDELYCQLIKQTNKVPHPGSVGNLYSWQILTCLSCTFLPSRGILKYLKFHLKRIREQFPGSEMEKYALFTYESLKKTKCREFVPSRDEIEALIHRQEMTSTVYCHGGGSCKITINSHTTAGEVVEKLIRGLAMEDSRNMFALFEYNGHVDKAIESRTVVADVLAKFEKLAATSEVGDLPWKFYFKLYCFLDTDNVPKDSVEFAFMFEQAHEAVIHGHHPAPEENLQVLAALRLQYLQGDYTLHAAIPPLEEVYSLQRLKARISQSTKTFTPCERLEKRRTSFLEGTLRRSFRTGSVVRQKVEEEQMLDMWIKEEVSSARASIIDKWRKFQGMNQEQAMAKYMALIKEWPGYG
# modifications: left off: myc, end not stated, kept
# B2: MyTH4–FERM cassette (protein)
# chain: T1 sequence (looked up) with D162K, D165K
# modifications: left off: His6, N-terminal, cleaved
# B3: Myo-X (F2002K) (protein)
# chain: T1 sequence (looked up) with D162K, D165K, F497K
# modifications: left off: His6, N-terminal, cleaved
# B4: Myo-X (K1647D/K1650D) (protein)
# chain: T1 sequence (looked up)
# modifications: left off: His6, N-terminal, cleaved
# B5: GST-fused DCC P3 peptide (residues 1390–1447) (peptide, UniProt P43146 1390-1447, looked up)
# chain: ARSPLLPVSVPTAPEVSEESHKPTEDSANVYEQDDLSEQMASLEGLMKQLNAITGSAF
# B6: GST-fused β2B-tubulin C-terminal acidic tail peptide (390–445) (peptide, UniProt Q9BVA1 390-445, looked up)
# chain: RRKAFLHWYTGEGMDEMEFTEAESNMNDLVSEYQQYQDATADEQGEFEEEEGEDEA
# modifications: also: GST-fused (side not given here)
# B7: myc-tagged myosin-X MyTH4–FERM cassette: myc-tagged full-length MyTH4–FERM cassette (residues 1486–2058) (protein)
# chain: TRWSSAIQNVTDTKAPIDTPTQQLIQDIKENCLNSDVVEQIYKRNPILRYTHHPLHSPLLPLPYGDINLNLLKDKGYTTLQDEAIKIFNSLQQLESMSDPIPIIQGILQTGHDLRPLRDELYCQLIKQTNKVPHPGSVGNLYSWQILTCLSCTFLPSRGILKYLKFHLKRIREQFPGSEMEKYALFTYESLKKTKCREFVPSRDEIEALIHRQEMTSTVYCHGGGSCKITINSHTTAGEVVEKLIRGLAMEDSRNMFALFEYNGHVDKAIESRTVVADVLAKFEKLAATSEVGDLPWKFYFKLYCFLDTDNVPKDSVEFAFMFEQAHEAVIHGHHPAPEENLQVLAALRLQYLQGDYTLHAAIPPLEEVYSLQRLKARISQSTKTFTPCERLEKRRTSFLEGTLRRSFRTGSVVRQKVEEEQMLDMWIKEEVSSARASIIDKWRKFQGMNQEQAMAKYMALIKEWPGYGSTLFDVECKEGGFPQELWLGVSADAVSVYKRGEGRPLEVFQYEHILSFGAPLANTYKIVVDERELLFETSEVVDVAKLMKAYISMIVKKRYSTTRSASSQGSSR
# modifications: left off: myc, end not stated, kept
# Columns and labels:
# [1] = system: myosin-X MyTH4–FERM cassette; test: Pull-down with GST-fused C-terminal tail peptides of α- and β-tubulins; format: binding, human; details: for binding of tubulin C-terminal acidic tail peptides: 20 mM Tris–HCl (pH 8.0), 50 mM NaCl, 1 mM DTT, 4°C, 30 min
# Outline: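 Purified MyTH4–FERM cassette was mixed with GST-fused α1A-tubulin (399–451) or β2B-tubulin (390–445) tail peptide in 20 mM Tris–HCl pH 8.0, 50 mM NaCl, 1 mM DTT at 4°C for 30 min. Glutathione-Sepharose was then added for 10 min at 4°C, with five washes. Elution used 20 mM glutathione in 50 mM Tris–HCl pH 8.0 with 150 mM NaCl, then SDS–PAGE.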
# DCC [2] = test: Co-immunoprecipitation of DCC with myc-tagged myosin-X MyTH4–FERM; format: cell-based; details: HEK293T cells, anti-myc antibody, immunoblot
# [3] = system: C-terminal acidic tail peptide of β2B-tubulin; test: Pull-down of wild-type and mutated MyTH4–FERM cassettes with GST-tubulin tail; format: binding; details: SDS–PAGE
# Outline: (§1)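 Human myosin-X MyTH4–FERM cassette (wild type or site-directed mutants) was expressed in E. coli BL21Star(DE3) at 20°C with 0.1 mM IPTG. It was Ni-NTA purified, then His-tag cleaved with HRV3C, then run over cation exchange and gel filtration. GST bait was human DCC 1390–1447 or β2B-tubulin 390–445. Cassette and bait were mixed with glutathione-Sepharose at 4°C, washed, and eluates resolved by SDS–PAGE.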
# [4] = Analytical ultracentrifugation; format: physicochemical; details: AUC, mono-modal peak
# Outline: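 Sedimentation velocity at 20°C and 25 000 r.p.m. Purified protein was in 20 mM Tris (pH 8.5), 150 mM NaCl and 5 mM DTT, at 1 mg/ml (14 μM). Sedimentation data were fitted to obtain the species distribution.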
# [5] = system: myosin-X MyTH4–FERM cassette; test: Gel filtration and AUC of cassette–DCC P3 complex; format: binding, human; details: through the MyTH4–FERM cassette
# DCC [6] = details: yeast two-hybrid; ref Zhu et al, 2007; cited from earlier work
# microtubules = details: ref Weber et al, 2004; cited from earlier work
# DCC P3 peptide = test: Pull-down of wild-type and mutated MyTH4–FERM cassettes with GST-DCC P3 peptide; format: binding, human; details: SDS–PAGE
# Outline: as §1
# [7] = target: T1, myosin-X MyTH4–FERM cassette …; test: pull-down
# [8] = target: T2, myosin-X MyTH4–FERM cassette F2002K; test: pull-down
molecule,measurement,setting,value
α-tubulin C-terminal acidic tail peptide: GST-fused C-terminal tail peptide of α1A-tubulin (399–451),binding of tubulin C-terminal acidic tail peptides,[1],binds
β-tubulin C-terminal acidic tail peptide: GST-fused C-terminal acidic tail peptide of β2B-tubulin (390–445) ({GST}-RRKAFLHWYTGEGMDEMEFTEAESNMNDLVSEYQQYQDATADEQGEFEEEEGEDEA; not fully specified),binding of tubulin C-terminal acidic tail peptides,[1],binds
B1,co-immunoprecipitation of DCC,DCC [2],no interaction
B2,binding to α- and β-tubulin acidic tails,[1]; SDS–PAGE,binds both α- and β-tubulin acidic tails
same,binding to β2B-tubulin C-terminal tail peptide,[3],shows binding
same,association state in solution,[4],monomer
same,cargo-mediated dimerization of myosin-X,[5],no cargo-mediated dimerization was observed
same,DCC binding in two-hybrid assay,DCC [6],sufficient for DCC and neogenin binding; also recorded: full DCC-binding affinity
same,microtubule association,microtubules,sufficient to confer microtubule association
B3,binding to β2B-tubulin C-terminal tail peptide,[3],no effect on tubulin tail binding
same,binding to β2B-tubulin C-terminal tail peptide,[3]; listed as F2002K,no effect on binding to the tubulin tail
same,binding to DCC P3 peptide,DCC P3 peptide,abolished the binding
same,binding to DCC P3 peptide,DCC P3 peptide; listed as F2002K,abolished DCC binding
B4,binding to β2B-tubulin C-terminal tail peptide,[3],abolished binding
same,binding to DCC P3 peptide,DCC P3 peptide,only weakly affected binding
same,binding to DCC P3 peptide,DCC P3 peptide; listed as K1647D/K1650D,only a slight reduction in DCC binding
B5,binding result,[7],binds
B6,binding result,[8],binds
B7,co-immunoprecipitation of DCC,DCC [2],co-immunoprecipitation of DCC

# Reference: publication PMC3155308 (The EMBO Journal, 2011)
